From ChEMBL document CHEMBL4689842, “EUbOPEN Chemogenomics Library wave 1” (2021)

System: Fibroblast
Test: Multiplex assay against human fibroblast
Assay type: toxicity, cell-based
In short: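 On a CQ1 microscope at 37°C and 5% CO2, live cells were imaged after compound addition. They had been stained at seeding with Hoechst33342, BioTracker Green Microtubule Cytoskeleton Dye, MitoTracker Red and Annexin V Alexa Fluor 680. CellPathfinder machine-learning gating assigned cells to Hoechst high-intensity objects or normal cells, normal cells to healthy, pyknosed or fragmented nuclei, and pyknosed cells to mitotic or apoptotic. Tubulin, mitochondrial-mass and membrane-permeability phenotypes are per cents of healthy-nucleus cells.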

[1] = 12 h, 1 µM, compound concentration 1 uM, replicate 1
[2] = 12 h, 1 µM, compound concentration 1 uM, replicate 2
[3] = 12 h, 10 µM, compound concentration 10 uM, replicate 1
[4] = 12 h, 10 µM, compound concentration 10 uM, replicate 2
[5] = 24 h, 1 µM, compound concentration 1 uM, replicate 1
[6] = 24 h, 1 µM, compound concentration 1 uM, replicate 2
[7] = 24 h, 10 µM, compound concentration 10 uM, replicate 1
[8] = 24 h, 10 µM, compound concentration 10 uM, replicate 2
[9] = 48 h, 1 µM, compound concentration 1 uM, replicate 1
[10] = 48 h, 1 µM, compound concentration 1 uM, replicate 2
[11] = 48 h, 10 µM, compound concentration 10 uM, replicate 1
[12] = 48 h, 10 µM, compound concentration 10 uM, replicate 2

CCCn1c(=O)c2[nH]c(-c3cnn(Cc4cccc(C(F)(F)F)c4)c3)nc2n(CC)c1=O [GS 6201]
Population Apoptotic (%) [1]: 51% | Population Fragmented Nuclei (%) [1]: 26% | Population Healthy Nuclei (%) [1]: 32% | Population Hoechst High Intensity Objects (%) [1]: 11% | Population Membrane Permeable-Phenotype (%) [1]: 33% | Population Mitochondria Different-Phenotype (%) [1]: 14% | Population Mitotic Cells (%) [1]: 48% | Population Normal (%) [1]: 88% | Population Pyknosed Nuclei (%) [1]: 41% | Population Tubulin-Different-Phenotype (%) [1]: 59% | Total Cell Count [1]: 95 | Population Apoptotic (%) [2]: 42% | Population Fragmented Nuclei (%) [2]: 4% | Population Healthy Nuclei (%) [2]: 88% | Population Hoechst High Intensity Objects (%) [2]: 2% | Population Membrane Permeable-Phenotype (%) [2]: 8% | Population Mitochondria Different-Phenotype (%) [2]: 9% | Population Mitotic Cells (%) [2]: 57% | Population Normal (%) [2]: 97% | Population Pyknosed Nuclei (%) [2]: 7% | Population Tubulin-Different-Phenotype (%) [2]: 28% | Total Cell Count [2]: 75 | Population Apoptotic (%) [3]: 76% | Population Fragmented Nuclei (%) [3]: 48% | Population Healthy Nuclei (%) [3]: 18% | Population Hoechst High Intensity Objects (%) [3]: 31% | Population Membrane Permeable-Phenotype (%) [3]: 25% | Population Mitochondria Different-Phenotype (%) [3]: 17% | Population Mitotic Cells (%) [3]: 24% | Population Normal (%) [3]: 68% | Population Pyknosed Nuclei (%) [3]: 33% | Population Tubulin-Different-Phenotype (%) [3]: 46% | Total Cell Count [3]: 221 | Population Apoptotic (%) [4]: 50% | Population Fragmented Nuclei (%) [4]: 17% | Population Healthy Nuclei (%) [4]: 77% | Population Hoechst High Intensity Objects (%) [4]: 5% | Population Membrane Permeable-Phenotype (%) [4]: 3% | Population Mitochondria Different-Phenotype (%) [4]: 20% | Population Mitotic Cells (%) [4]: 50% | Population Normal (%) [4]: 94% | Population Pyknosed Nuclei (%) [4]: 4% | Population Tubulin-Different-Phenotype (%) [4]: 10% | Total Cell Count [4]: 98 | Population Apoptotic (%) [5]: 70% | Population Fragmented Nuclei (%) [5]: 21% | Population Healthy Nuclei (%) [5]: 42% | Population Hoechst High Intensity Objects (%) [5]: 20% | Population Membrane Permeable-Phenotype (%) [5]: 32% | Population Mitochondria Different-Phenotype (%) [5]: 10% | Population Mitotic Cells (%) [5]: 29% | Population Normal (%) [5]: 79% | Population Pyknosed Nuclei (%) [5]: 36% | Population Tubulin-Different-Phenotype (%) [5]: 82% | Total Cell Count [5]: 83 | Population Apoptotic (%) [6]: 50% | Population Fragmented Nuclei (%) [6]: 5% | Population Healthy Nuclei (%) [6]: 90% | Population Hoechst High Intensity Objects (%) [6]: 4% | Population Membrane Permeable-Phenotype (%) [6]: 2% | Population Mitotic Cells (%) [6]: 50% | Population Normal (%) [6]: 95% | Population Pyknosed Nuclei (%) [6]: 4% | Population Tubulin-Different-Phenotype (%) [6]: 30% | Total Cell Count [6]: 81 | Population Apoptotic (%) [7]: 87% | Population Fragmented Nuclei (%) [7]: 51% | Population Healthy Nuclei (%) [7]: 24% | Population Hoechst High Intensity Objects (%) [7]: 26% | Population Membrane Permeable-Phenotype (%) [7]: 29% | Population Mitochondria Different-Phenotype (%) [7]: 12% | Population Mitotic Cells (%) [7]: 12% | Population Normal (%) [7]: 73% | Population Pyknosed Nuclei (%) [7]: 23% | Population Tubulin-Different-Phenotype (%) [7]: 56% | Total Cell Count [7]: 224 | Population Apoptotic (%) [8]: 50% | Population Fragmented Nuclei (%) [8]: 17% | Population Healthy Nuclei (%) [8]: 72% | Population Hoechst High Intensity Objects (%) [8]: 3% | Population Membrane Permeable-Phenotype (%) [8]: 5% | Population Mitochondria Different-Phenotype (%) [8]: 11% | Population Mitotic Cells (%) [8]: 50% | Population Normal (%) [8]: 96% | Population Pyknosed Nuclei (%) [8]: 10% | Population Tubulin-Different-Phenotype (%) [8]: 9% | Total Cell Count [8]: 139 | Population Apoptotic (%) [9]: 69% | Population Fragmented Nuclei (%) [9]: 38% | Population Healthy Nuclei (%) [9]: 41% | Population Hoechst High Intensity Objects (%) [9]: 20% | Population Membrane Permeable-Phenotype (%) [9]: 25% | Population Mitochondria Different-Phenotype (%) [9]: 17% | Population Mitotic Cells (%) [9]: 30% | Population Normal (%) [9]: 79% | Population Pyknosed Nuclei (%) [9]: 19% | Population Tubulin-Different-Phenotype (%) [9]: 67% | Total Cell Count [9]: 84 | Population Apoptotic (%) [10]: 100% | Population Fragmented Nuclei (%) [10]: 20% | Population Healthy Nuclei (%) [10]: 76% | Population Hoechst High Intensity Objects (%) [10]: 11% | Population Membrane Permeable-Phenotype (%) [10]: 13% | Population Mitochondria Different-Phenotype (%) [10]: 5% | Population Mitotic Cells (%) [10]: 0% | Population Normal (%) [10]: 89% | Population Pyknosed Nuclei (%) [10]: 3% | Population Tubulin-Different-Phenotype (%) [10]: 35% | Total Cell Count [10]: 100 | Population Apoptotic (%) [11]: 84% | Population Fragmented Nuclei (%) [11]: 61% | Population Healthy Nuclei (%) [11]: 26% | Population Hoechst High Intensity Objects (%) [11]: 31% | Population Membrane Permeable-Phenotype (%) [11]: 41% | Population Mitochondria Different-Phenotype (%) [11]: 4% | Population Mitotic Cells (%) [11]: 15% | Population Normal (%) [11]: 68% | Population Pyknosed Nuclei (%) [11]: 11% | Population Tubulin-Different-Phenotype (%) [11]: 48% | Total Cell Count [11]: 234 | Population Apoptotic (%) [12]: 0% | Population Fragmented Nuclei (%) [12]: 28% | Population Healthy Nuclei (%) [12]: 67% | Population Hoechst High Intensity Objects (%) [12]: 11% | Population Membrane Permeable-Phenotype (%) [12]: 12% | Population Mitochondria Different-Phenotype (%) [12]: 1% | Population Mitotic Cells (%) [12]: 100% | Population Normal (%) [12]: 88% | Population Pyknosed Nuclei (%) [12]: 4% | Population Tubulin-Different-Phenotype (%) [12]: 63% | Total Cell Count [12]: 109
